In ChEMBL document CHEMBL1124146, “Synthesis of the tumorigenic 3,4-dihydrodiol metabolites of dibenz[a,j]anthracene and 7,14-dimethyldibenz[a,j]anthracene” (1988):

Tests used:
Type in all cases: functional
Mus musculus [1] = species: Mus musculus; experiment: Compound was tested at a dose of 100 nmol for the skin tumor initiating activity expressed as papillomas per mouse
Method in brief: (§1)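 The initiator was applied topically to the shaved skin in 0.2 mL peroxide-free THF; controls received THF only. After 2 weeks, 3.4 nmol TPA in 0.2 mL acetone was given twice weekly. Papillomas were recorded weekly, with random histology. Means were compared by Student's t test.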

Mus musculus [2] = species: Mus musculus; experiment: Compound was tested at a dose of 100 nmol for the skin tumor initiating activity expressed as percent of mice with papillomas; method in brief: as §1
Mus musculus [3] = species: Mus musculus; experiment: Compound was tested at a dose of 400 nmol for the skin tumor initiating activity expressed as papillomas per mouse; method in brief: as §1
Mus musculus [4] = species: Mus musculus; experiment: Compound was tested at a dose of 400 nmol for the skin tumor initiating activity expressed as percent of mice with papillomas; method in brief: as §1

| SMILES | Activity (Mus musculus [1]) | Activity (Mus musculus [2]) [%] | Activity (Mus musculus [3]) | Activity (Mus musculus [4]) [%] |
| --- | --- | --- | --- | --- |
| Cc1c2ccc3c(c2c(C)c2c1ccc1ccccc12)C=C[C@H](O)[C@H]3O | 9.9 | 93 | 14.7 | 100 |
| O[C@H]1[C@H]2O[C@H]2c2c(ccc3cc4ccc5ccccc5c4cc23)[C@@H]1O |  |  | 3.95 | 92 |
| c1ccc2c(c1)ccc1cc3ccc4ccccc4c3cc12 [DIBENZO[A,J]ANTHRACENE] |  |  | 0.58 | 29 |
| O[C@H]1C=Cc2c(ccc3cc4ccc5ccccc5c4cc23)[C@@H]1O |  |  | 0.65 | 39 |
| Cc1c2ccc3ccccc3c2c(C)c2c1ccc1ccccc12 | 8.4 | 97 | 17.3 | 97 |
